Data from ChEMBL document CHEMBL1933020, “A novel series of glucagon receptor antagonists with reduced molecular weight and lipophilicity” (Bioorg Med Chem Lett, 2012).
In brackets after ≈: the same amount, converted by molar mass.

Tests used:
Rattus norvegicus [1] = assay: Antidiabetic activity in Wistar-Han rat assessed as reduction in glucagon-induced blood glucose excursion at 30 mg/kg, iv after 11 mins; format: functional; parameters: scale not given: the % may be the effect or the level left
Method in brief: (§1)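 Wistar-Han rats received compound or vehicle i.v. at t = 0 (1, 10 or 30 mg/kg), then a 3 µg/kg i.v. glucagon bolus at 15 min. Blood glucose was sampled at 0, 10, 26, 32, 50 and 80 min, and compound plasma levels were measured. n = 6 rats per dose group.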

[2] = Plasma concentration in Wistar-Han rat at 1 mg/kg, iv after 11 mins; format: ADME, organism-based; parameters: dose 1 mg/kg, route intravenous; method in brief: as §1
[3] = Plasma concentration in Wistar-Han rat at 10 mg/kg, iv after 11 mins; format: ADME, organism-based; parameters: dose 10 mg/kg, route intravenous; method in brief: as §1
[4] = Plasma concentration in Wistar-Han rat at 30 mg/kg, iv after 11 mins; format: ADME, organism-based; parameters: dose 30 mg/kg, route intravenous; method in brief: as §1
Glucagon receptor = Glucagon receptor (Homo sapiens, UniProt P47871); assay: Displacement of [125I]Glucagon-Cex from human GCGR
Method in brief: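 Displacement of [125I]glucagon-Cex from membranes containing the human glucagon receptor, run with 0.2% BSA. Values are geometric means of n ≥ 2 determinations.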

[5] = Lipophilicity, log D of the compound in octanol-phosphate buffer at pH 7.4; format: physicochemical; conditions: octanol/phosphate buffer, read-out: logD
Method in brief: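 Shake-flask partition between octanol and buffer at pH 7.4.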

[6] = Permeability across low transporter-containing MDCK2 cells; format: ADME, cell-based, Canis lupus familiaris, MDCK-II; conditions: dog, MDCK; read-out: permeability
[7] = Kinetic solubility of the compound at pH 6.5; format: physicochemical; conditions: buffer, read-out: Kinetic_solubility
[8] = Apparent intrinsic clearance in rat liver microsomes; format: ADME, Microsome; conditions: read-out: CLH
[9] = target: Glucagon-like peptide 1 receptor (Homo sapiens, UniProt P43220); assay: Displacement of [125I]GLP-1 from human GLP1R
Method in brief: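 Displacement of [125I]GLP-1 from membranes expressing the human GLP-1 receptor.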

[10] = target: T1, Gastric inhibitory polypeptide receptor (Homo sapiens, UniProt P48546); assay: Displacement of [125I]GIP from human GIPR
T1 sequence (P48546 whole entry): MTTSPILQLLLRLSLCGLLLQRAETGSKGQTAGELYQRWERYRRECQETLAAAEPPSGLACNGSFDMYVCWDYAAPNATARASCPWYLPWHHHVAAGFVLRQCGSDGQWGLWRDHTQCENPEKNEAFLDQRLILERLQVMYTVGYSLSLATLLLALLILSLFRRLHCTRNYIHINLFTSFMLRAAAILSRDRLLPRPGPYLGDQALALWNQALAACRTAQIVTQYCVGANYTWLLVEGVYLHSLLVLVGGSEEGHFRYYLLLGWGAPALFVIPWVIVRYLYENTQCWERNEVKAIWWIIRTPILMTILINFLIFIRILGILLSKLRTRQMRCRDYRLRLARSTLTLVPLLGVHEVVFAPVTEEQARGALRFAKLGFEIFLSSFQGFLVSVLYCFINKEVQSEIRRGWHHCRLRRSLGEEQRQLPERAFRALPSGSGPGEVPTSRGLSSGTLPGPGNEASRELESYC

Rattus norvegicus [11] = assay: Half life in Wistar-Han rat at 1 mg/kg, iv and 5 mg/kg, po; format: ADME, organism-based; conditions: in vivo
Method in brief: (§2)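 Wistar-Han rats were dosed at 1 mg/kg i.v. and 5 mg/kg p.o.; pharmacokinetic parameters were derived from the plasma profiles.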

Rattus norvegicus [12] = assay: Volume of distribution at steady state in Wistar-Han rat at 1 mg/kg, iv and 5 mg/kg, po; format: ADME, organism-based; conditions: in vivo; method in brief: as §2
Rattus norvegicus [13] = assay: Oral bioavailability in Wistar-Han rat at 5 mg/kg; format: ADME, organism-based; conditions: in vivo; method in brief: as §2
[14] = Cytotoxicity against human THLE cells after 72 hrs; format: cell-based; conditions: thle
Method in brief: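 Transformed human liver epithelial (THLE) cells were exposed to compound for 72 h. Cytotoxicity was read as cellular ATP depletion and reported as the concentration predicted to kill 50% of cells.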

Rattus norvegicus [15] = assay: Antidiabetic activity in Wistar-Han rat assessed as reduction in glucagon-induced blood glucose excursion at 1 mg/kg, iv after 11 mins; format: functional; parameters: scale not given: the % may be the effect or the level left; method in brief: as §1
Rattus norvegicus [16] = assay: Antidiabetic activity in Wistar-Han rat assessed as reduction in glucagon-induced blood glucose excursion at 10 mg/kg, iv after 11 mins; format: functional; parameters: scale not given: the % may be the effect or the level left; method in brief: as §1
[17] = target: Glucagon receptor (Rattus norvegicus) (UniProt P30082); assay: Antagonist activity at rat GCGR assessed as inhibition of glucagon-induced cAMP production

Sequence of Glucagon receptor (P47871 whole entry): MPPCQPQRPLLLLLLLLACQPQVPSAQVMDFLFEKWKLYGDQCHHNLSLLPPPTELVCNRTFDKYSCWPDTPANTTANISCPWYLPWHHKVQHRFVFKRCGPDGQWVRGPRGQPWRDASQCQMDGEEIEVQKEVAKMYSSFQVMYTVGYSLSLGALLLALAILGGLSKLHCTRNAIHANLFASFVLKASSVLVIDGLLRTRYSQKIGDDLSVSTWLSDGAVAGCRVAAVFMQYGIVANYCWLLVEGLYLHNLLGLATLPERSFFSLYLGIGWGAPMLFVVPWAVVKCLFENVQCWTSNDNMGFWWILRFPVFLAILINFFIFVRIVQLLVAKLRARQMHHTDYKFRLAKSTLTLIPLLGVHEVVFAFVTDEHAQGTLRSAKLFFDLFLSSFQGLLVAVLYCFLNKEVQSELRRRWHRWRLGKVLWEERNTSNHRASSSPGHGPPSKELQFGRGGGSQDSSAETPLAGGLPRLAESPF
Sequence of Glucagon-like peptide 1 receptor (P43220 whole entry): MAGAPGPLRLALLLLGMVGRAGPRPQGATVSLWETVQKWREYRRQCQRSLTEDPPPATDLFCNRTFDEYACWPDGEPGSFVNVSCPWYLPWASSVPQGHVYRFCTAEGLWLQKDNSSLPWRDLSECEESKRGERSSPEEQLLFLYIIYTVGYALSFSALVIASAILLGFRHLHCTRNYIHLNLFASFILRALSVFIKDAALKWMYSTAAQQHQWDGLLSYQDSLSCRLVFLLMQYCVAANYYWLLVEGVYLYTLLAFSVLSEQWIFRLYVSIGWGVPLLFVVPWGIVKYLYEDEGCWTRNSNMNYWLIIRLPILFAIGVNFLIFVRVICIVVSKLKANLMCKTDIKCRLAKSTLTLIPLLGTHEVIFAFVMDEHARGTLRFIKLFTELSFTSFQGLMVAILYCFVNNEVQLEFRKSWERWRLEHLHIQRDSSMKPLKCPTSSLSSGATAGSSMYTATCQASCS

- concentration at 11 min [2]: 300 ng/mL
- concentration at 11 min [3]: 2280 ng/mL
- concentration at 11 min [4]: 21000 ng/mL
- Ki (Glucagon receptor): 0.009 µM
- logD [5]: 2.27
- Papp [6]: 6.34 ×10⁻⁶ cm/s
- solubility kinetic [7]: 320 µM (≈ 160 µg/mL)
- CLint scaled [8]: < 25 mL/min/kg
- Ki [9]: 3.34 µM
- Ki [10]: 0.152 µM
- t1/2 (Rattus norvegicus [11]): 24 min
- Vdss (Rattus norvegicus [12]): 1.27 L/kg
- F (Rattus norvegicus [13]): 2%
SMILES: O=C(O)CCNC(=O)c1ccc(C(Nc2cnn(-c3ccc(C(F)(F)F)cc3)c2)C2CCCC2)cc1 (single isomer, unassigned; (+))
- Activity (Rattus norvegicus [1]): 24%
- IC50 [14]: 235 µM
- Activity (Rattus norvegicus [15]): 12%
- Activity (Rattus norvegicus [16]): 20%
- Kb [17]: 2.34 µM
